Screening results as filed in PubChem.
The list is not random: actives were taken first. Their share in the collection is about 3.1%.
CHO parental Ca – counter-screen for OX1R antagonists: effect in parental CHO cells; AID 463079; inhibition, % at 5.6 µM; hit rate 0.63% among 330,000; parental CHO-K1, ATP-induced calcium, Fluo-8 fluorescence;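 active = inhibition above that plate's mean sample inhibition plus 3 SD, cut at about 26% in these data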;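 note: 0% = ATP-challenged DMSO wells and 100% = DMSO wells without ATP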
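Measured by: calcium-sensitive Fluo-8 fluorescence / Test system: CHO parental line / Controls: ATP-challenged DMSO wells low, unchallenged DMSO wells high / Measure: % inhibition / Compound: single nominal dose of 5.6 µM per compound / Replicates: single well per compound, no replicates / Reagent: ATP as calcium-mobilizing challenge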
GPR7 antag – human neuropeptides B/W receptor 1 antagonism; P48145; GPR7-expressing cells, fluorescence antagonist assay; inhibition, % at 4.4 µM; hit rate 1.1% among 290,000; AID 1861; in the data active = inhibition above about 16%, passing the limit was not always enough;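 note: cells stimulated with the agonist NPW; 0% = agonist with vehicle and 100% = vehicle without agonist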
Target sequence (P48145 whole entry, looked up): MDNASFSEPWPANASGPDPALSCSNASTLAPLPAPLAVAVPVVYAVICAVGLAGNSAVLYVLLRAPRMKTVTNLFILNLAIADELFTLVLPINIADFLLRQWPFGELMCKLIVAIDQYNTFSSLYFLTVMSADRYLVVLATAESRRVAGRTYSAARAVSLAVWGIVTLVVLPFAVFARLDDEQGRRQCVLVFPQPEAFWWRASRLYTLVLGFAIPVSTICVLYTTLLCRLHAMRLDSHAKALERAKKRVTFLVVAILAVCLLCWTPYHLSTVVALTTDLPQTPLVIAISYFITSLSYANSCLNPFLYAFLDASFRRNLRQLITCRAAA
GalR3 antagonist – human GalR3 antagonism; O60755; HEK293 GalR3-CNG cAMP membrane potential fluorescence; galR3 body fused to GalR1 C-terminus; inhibition, % at 3 µM; hit rate 0.44% among 360,000;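 active = inhibition above the screen-wide average plus 3 SD, cut at about 13% in these data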;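 note: forskolin and galanin both at EC90 stimulate the cells; cAMP rise reported by CNG channel membrane potential dye signal; 0% = forskolin plus galanin with DMSO and 100% = forskolin alone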
Target sequence (O60755 1-299 limits assumed): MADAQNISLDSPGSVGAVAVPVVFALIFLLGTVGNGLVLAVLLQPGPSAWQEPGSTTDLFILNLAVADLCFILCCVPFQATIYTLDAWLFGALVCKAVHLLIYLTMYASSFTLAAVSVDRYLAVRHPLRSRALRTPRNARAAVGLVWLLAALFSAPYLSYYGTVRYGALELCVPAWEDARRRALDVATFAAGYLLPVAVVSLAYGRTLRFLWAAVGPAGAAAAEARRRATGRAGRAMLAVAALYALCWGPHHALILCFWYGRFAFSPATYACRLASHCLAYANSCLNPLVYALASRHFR
OX1R antag-1 – OX1R (human) antagonism | hit rate 1.8% among 330,000 | OX1R-expressing cells, FRET antagonist read-out | O43613 | AID 485270 | inhibition, % at 6.6 µM; in the data active = inhibition mostly above about 38%, no sharp cut-off; inactive = mostly below about 40%;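 note: 0% = agonist challenge alone and 100% = reference antagonist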
OX1R antag-2 – blocks the human orexin 1 receptor; CHO/OX1R cells, Fluo-8 calcium fluorescence, orexin A; inhibition, % at 5 µM; hit rate 0.43% among 330,000; AID 434989;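 active = inhibition above its plate's threshold, mean inhibition of all tested compounds on the plate plus 3 SD, cut at about 37% in these data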;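 note: 0% = orexin A challenge wells and 100% = SB-334867-A antagonist wells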
The depositor's hits bear a star; · = not tested or not shown.

SMILES	CHO parental Ca	GPR7 antag	GalR3 antagonist	OX1R antag-1	OX1R antag-2
O=C(Nc1cc(Cl)cc(Cl)c1)Nc1cnccn1	35.9*	0.4	-0.7	39.1	30.4
Cc1ccc2nc3c(cc(C(=O)NCCN4CCOCC4)c(=N)n3CCCN3CCOCC3)c(=O)n2c1	-2.4	-10.6	·	71.2*	4.1
CN(CC(=O)Nc1ccccc1Cl)C(=O)COC(=O)c1ccc([N+](=O)[O-])s1	-0.5	·	-2.1	43.5*	-10.0
Cc1ccccc1Nc1nc(N)nc(COC(=O)[C@@H](NC(=O)c2c(F)cccc2F)C(C)C)n1	-6.8	·	-1.3	32.0	-36.0
S=c1sc2c(Cl)ncnc2n1-c1ccccc1	·	74.5*	-10.5	·	·
Cc1nc(-c2ccc(F)cc2)c(CC(=O)Nc2ccc(C)c(S(=O)(=O)N3CCOCC3)c2)s1	-15.2	10.1	-4.0	11.0	-24.7
Cn1cccc1/C=C1\SC(=Nc2ccc(O)cc2)NC1=O	-22.5	20.8*	1.6	15.4	-12.9
O=C(NCC1CCN(Cc2ccccc2F)CC1)C1CCCN(c2ncnc3c2nc2n3CCCCC2)C1 (stereo not given)	-21.3	-11.3	14.8*	13.4	-29.6
COc1ccc(C(=O)NCCCNc2nc3cc(C)cc(C)c3cc2C#N)cc1	·	·	6.7	·	·
CCCC[C@@H]1CNCCN1CCc1cc(C(F)(F)F)cc(C(F)(F)F)c1	-12.0	·	0.2	27.2	-28.3
CC1CCN(C(=O)COC(=O)c2ccc([N+](=O)[O-])o2)CC1	-3.0	·	-6.6	41.7*	-4.7
CCOC(=O)c1c(C)[nH]c(C(=O)COC(=O)c2ccc(O)cc2O)c1C	2.4	18.8	-6.9	11.0	-3.7
Cc1ccccc1CC1(CO)CCCN(C(=O)c2cccc(Cl)c2)C1 (stereo not given)	-14.0	17.6	-7.1	16.7	-20.3
CN(C)S(=O)(=O)c1ccc(C(=O)OCc2ccc([N+](=O)[O-])cc2)cc1	-2.9	5.6	-2.2	11.6	-9.3
O=C(NCC1CCN(C(=O)C(=O)c2cccs2)CC1)c1ccc2c(c1)CCO2	·	·	-6.5	·	·
C/C(=N\Nc1ccc([N+](=O)[O-])cc1)c1cc2ccccc2o1	40.8*	-3.5	-2.4	55.4*	55.4*
COc1ccc2nc(NC(=O)Nc3cccc4ccccc34)sc2c1	5.4	-8.0	-7.1	41.7*	-13.6
Cc1cc(C(=O)N/N=C/c2cc(Cl)cc([N+](=O)[O-])c2O)n[nH]1	-2.0	-11.5	4.1	66.4*	-17.3
O=C1c2ccccc2C(=O)C1c1ccnc2ccccc12	-4.0	-10.1	-3.7	68.7*	-13.0
O=C(c1ccccc1)c1cc[n+]([O-])cc1	-2.6	-6.7	-4.0	42.4*	-14.3
CCNC(=O)NC(=O)c1csc([N+](=O)[O-])c1	-14.0	-4.9	0.3	40.2*	-10.5
C=C(C)Cn1c(=O)c2c(nc3n2CCCN3Cc2ccccc2)n(C)c1=O	-10.8	0.6	2.2	9.9	-24.9
OC(CN1CCCCC1)c1ccc2c3c(cccc13)CC2 (stereo not given)	·	·	-12.8	·	·
CN(c1ccc(C(=O)Nc2cccc(O)c2)cc1)S(=O)(=O)c1ccccc1	0.5	-14.3	0.8	9.4	-13.4
COc1cc(-c2nc3c4ccccc4nc(=S)n3[nH]2)cc(OC)c1OC	-4.5	-12.7	-2.4	11.7	5.9
SMILES	CHO parental Ca	GPR7 antag	GalR3 antagonist	OX1R antag-1	OX1R antag-2
COc1ccc(-c2noc(N3CCC(C(=O)Nc4cccc(OC)c4)CC3)n2)cc1	-10.3	-13.4	·	0.6	-6.7
COc1ccc(/C=C/c2cc[n+](C(=O)Cc3ccccc3)cc2)cc1	-1.3	-5.3	-5.5	72.7*	-10.2
CN1/C(=C\C(=O)COC(=O)c2ccc(O)c(O)c2)C(C)(C)c2ccccc21	49.9*	3.3	-4.7	12.4	40.5*
COc1cccc(Nc2nc3ccccc3nc2NS(=O)(=O)c2cccs2)c1	7.7	-6.7	-6.3	42.5*	-4.3
COc1cc(/C=C2\CCCc3c2nc2ccccc2c3C(=O)O)cc([N+](=O)[O-])c1O	-5.7	-7.9	-6.3	59.2	-0.9
Cc1ccc(S(=O)(=O)N2CCN(c3ncnc4sccc34)CC2)cc1	37.4*	5.8	-4.4	20.6	10.4
O=C(NCC1CCCO1)c1ccc(Cl)c(S(=O)(=O)Nc2ccccc2)c1 (stereo not given)	-4.7	14.0	-1.9	6.8	-10.9
CC(=O)Nc1ccc(-c2ccnc3c2CC(C(=O)Nc2cccc(C(F)(F)F)c2)O3)cc1 (stereo not given)	·	·	-5.2	·	·
O=C(CSc1nc2ccccc2nc1N1CCCCC1)N1CCN(c2ccccc2)CC1	-12.6	7.3	·	5.1	-51.3
CSc1ccccc1OCc1cc(C(=O)N(C)C2CCCc3ccccc32)no1 (stereo not given)	-17.1	3.9	-8.8	22.5	-23.4
CC(=O)N1CCN(c2ccc(Oc3ccc([N+](=O)[O-])c(C(F)(F)F)c3)cc2)CC1	43.7*	28.8	·	50.6	9.4
O=[N+]([O-])c1ccc(Oc2ncccn2)cc1	-7.7	·	-8.1	44.6*	-6.2
O=C(N/N=C/c1cccnc1)c1ccccc1NS(=O)(=O)c1cccs1	-2.8	-11.5	-3.9	21.0	-21.1
CCCc1cc(C(=O)Nc2ccc(C(C)=O)cc2)no1	28.3*	-6.9	·	12.1	-12.1
CCn1c(C(=O)N2CCC(C(=O)NCc3cccs3)CC2)cc2sccc21	-9.2	-4.7	·	-1.3	-30.8
CCn1c2ccccc2c2cc(N=C3SC(CC(=O)Nc4ccccc4OC)C(=O)N3C)ccc21 (stereo not given)	-14.2	-11.9	-4.0	56.9	22.6
O=C1OC(CN2CCOCC2)CN1N=Cc1ccc([N+](=O)[O-])o1 (stereo not given)	-0.4	·	-1.6	59.8*	-2.0
COc1ccccc1-c1cc(SC)c(C#N)c(=O)o1	5.1	-10.6	3.2	51.3*	-7.0
COc1ccc(S(=O)(=O)N2CCN(CC(=O)Nc3cc(Cl)ccc3Cl)CC2)cc1	-5.7	·	1.9	2.1	-6.9
Cc1ccc(-c2nc3cccnc3s2)cc1NS(=O)(=O)c1cccs1	-14.3	-20.9	·	40.6*	-13.6
CCOC(=O)C1=C(Cn2cnc3ccccc32)NC(=O)NC1c1cc(C)ccc1C (stereo not given)	95.0*	7.2	-3.5	39.4	79.5*
CCN(CC)c1ccc(C(=O)NNC(=O)CCNC(=O)c2ccccc2)cc1	-13.5	·	-3.2	14.6	16.0
CCc1nnc(NS(=O)(=O)c2ccc(Nc3ccc4nonc4c3[N+](=O)[O-])cc2)s1	-8.2	-9.0	-3.2	49.4*	-19.6
O=C(OCc1cccc([N+](=O)[O-])c1)c1cc(=O)[nH]c2ccccc12	-12.0	-5.6	·	2.0	-19.6
CC(C(=O)NCc1cccc(Cl)c1)N1C(=O)c2ccccc2C1=O (stereo not given)	4.1	-4.2	-9.0	18.5	-7.9
COc1ccc(-c2c(=O)n(OCc3ccccn3)c3ccccc3[n+]2[O-])cc1OC	-16.3	3.3	-3.5	55.3*	-22.4
COc1c(C)cc(S(=O)(=O)NCc2ccccn2)c(C)c1C	-9.4	-5.2	-10.6	8.0	-8.0
O=C(Nc1ncc([N+](=O)[O-])s1)c1cccs1	2.3	-3.7	-4.1	74.9*	7.1
